Source: ChEMBL document CHEMBL1152835, “Synthesis and QSAR modeling of 2-acetyl-2-ethoxycarbonyl-1-[4(4'-arylazo)-phenyl]-N,N-dimethylaminophenyl aziridines as potential antibacterial agents” (2009)
Values after ≈ are worked out from the molar mass of the structure shown.

Experiments:
Format in all cases: functional
Escherichia coli = experiment: Antibacterial activities against Escherichia coli ATCC 13067 after 16 to 24 hrs by twofold serial dilution method
Method in brief: (§1)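 Agar twofold serial dilution; compounds from DMF stock. Inoculum about 10⁷ CFU/ml taken from log-phase broth culture. Plates in triplicate, incubated at 37 °C for 16–24 h. Azinomycin run under the same conditions as control drug. MIC = lowest concentration giving no visible growth.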

Brevundimonas diminuta = experiment: Antibacterial activities against Pseudomonas diminuta MTCC 3361 after 16 to 24 hrs by twofold serial dilution method; method in brief: as §1
Staphylococcus aureus = experiment: Antibacterial activities against Staphylococcus aureus ATCC 2943 after 16 to 24 hrs by twofold serial dilution method; method in brief: as §1
Bacillus subtilis = experiment: Antibacterial activities against Bacillus subtilis ATCC 6633 after 16 to 24 hrs by twofold serial dilution method; settings: for MIC: Bacillus subtilis, ATCC 6633; method in brief: as §1

Compound	-logMIC (Escherichia coli)	-logMIC (Brevundimonas diminuta)	-logMIC (Staphylococcus aureus)	-logMIC (Bacillus subtilis)	MIC (Bacillus subtilis) [ng/mL]
CCOC(=O)C1(C(C)=O)C(c2ccc(N(C)C)cc2)N1c1ccc(/N=N/c2cccc(C(=O)O)c2)cc1 (stereo not drawn)	4.337	4.495	4.398	4.553	0.028 (≈ 0.0559 nM)
CCOC(=O)C1(C(C)=O)C(c2ccc(N(C)C)cc2)N1c1ccc(/N=N/c2cccc(O)c2)cc1 (stereo not drawn)	4.118	4.212	4.155	4.243	0.0571 (≈ 0.121 nM)
CCOC(=O)C1(C(C)=O)C(c2ccc(N(C)C)cc2)N1c1ccc(/N=N/c2cccc(OC)c2)cc1 (stereo not drawn)	4.364	4.54	4.431	4.607	0.0247 (≈ 0.0508 nM)
CCOC(=O)C1(C(C)=O)C(c2ccc(N(C)C)cc2)N1c1ccc(/N=N/c2cccc(C)c2)cc1 (stereo not drawn)	4.241	4.371	4.292	4.442	0.0361 (≈ 0.0768 nM)
CCOC(=O)C1(C(C)=O)C(c2ccc(N(C)C)cc2)N1c1ccc(/N=N/c2ccc(C)cc2)cc1 (stereo not drawn)	–	4.591	–	–	–
CCOC(=O)C1(C(C)=O)C(c2ccc(N(C)C)cc2)N1c1ccc(/N=N/c2ccccc2OC)cc1 (stereo not drawn)	–	4.421	–	–	–
CCOC(=O)C1(C(C)=O)C(c2ccc(N(C)C)cc2)N1c1ccc(/N=N/c2cccc(Cl)c2)cc1 (stereo not drawn)	4.276	4.412	4.329	4.46	0.0347 (≈ 0.0706 nM)
CCOC(=O)C1(C(C)=O)C(c2ccc(N(C)C)cc2)N1c1ccc(/N=N/c2ccc(C(=O)O)cc2)cc1 (stereo not drawn)	4.301	4.444	4.357	4.495	0.032 (≈ 0.0639 nM)
CCOC(=O)C1(C(C)=O)C(c2ccc(N(C)C)cc2)N1c1ccc(/N=N/c2ccc([N+](=O)[O-])cc2)cc1 (stereo not drawn)	4.378	4.524	4.445	4.586	0.0259 (≈ 0.0517 nM)
CCOC(=O)C1(C(C)=O)C(c2ccc(N(C)C)cc2)N1c1ccc(/N=N/c2ccccc2)cc1 (stereo not drawn)	4.046	4.128	4.079	4.154	0.0701 (≈ 0.154 nM)
CCOC(=O)C1(C(C)=O)C(c2ccc(N(C)C)cc2)N1c1ccc(/N=N/c2ccc(Cl)cc2)cc1 (stereo not drawn)	4.228	4.348	4.276	4.39	0.0407 (≈ 0.083 nM)
CCOC(=O)C1(C(C)=O)C(c2ccc(N(C)C)cc2)N1c1ccc(/N=N/c2cccc([N+](=O)[O-])c2)cc1 (stereo not drawn)	4.399	4.586	4.469	4.658	0.022 (≈ 0.0438 nM)
CCOC(=O)C1(C(C)=O)C(c2ccc(N(C)C)cc2)N1c1ccc(/N=N/c2cccc(Br)c2)cc1 (stereo not drawn)	–	4.378	–	–	–
CCOC(=O)C1(C(C)=O)C(c2ccc(N(C)C)cc2)N1c1ccc(/N=N/c2ccc(O)cc2)cc1 (stereo not drawn)	4.094	4.183	4.13	4.212	0.0614 (≈ 0.13 nM)
